High-throughput results as filed in PubChem BioAssay.
Rows were chosen to be rich in hits. Some 2.1% of all compounds tested hit in one or more screens of this group.
TNF death inh: TNF-alpha cell death inhibition in Jurkat FADD-/- cells; 220,000 tested, 0.068% active; activation (protection from cell death), % at 10 µM; Jurkat FADD-/- TNF necroptosis rescue, ATP luminescence, 24 h; 0 = TNF only, 100 = no-TNF cells;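 active means activation, meaning protection from cell death, of at least 50% relative to plate controls; inactive means activation below 50%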;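 further: necroptosis triggered by 40 ng/mL TNF-alpha added together with compound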
RanGTP-Impb inh: inhibitors of RanGTP-importin-beta interaction, primary screen, biochemical, FRET, CFP-Ran, YFP-importin-beta, homogeneous. inhibition, % (no concentration beside the values). cell-free CFP-Ran/YFP-importin-beta FRET ratio. AID 2216. 300,000 tested, 1.1% active;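 active means more than half of the replicate wells show a fall in the fluorescence ratio signal beyond about 16%, limit read from the data, passing the limit was not always enough; inconclusive means exactly half of the replicate wells pass the set limit; inactive means fewer than half of replicates pass the limit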;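 further: 0% = DMSO wells and 100% = Ran loaded with GDP instead of GTP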
Hck-Nef inh: inhibitors of human Hck kinase activated by Nef; inhibition, % at 20 µM; P08631; 220,000 tested, 0.68% active; Recombinant Hck-YEEI plus Nef, Z-Lyte FRET kinase assay;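 active means Hck-Nef kinase inhibition above about 50%, limit read from the data; inactive means inhibition below that limit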;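 further: 0% = DMSO with Hck plus Nef and 100% = Hck alone without Nef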
Target sequence (P08631 whole entry, looked up): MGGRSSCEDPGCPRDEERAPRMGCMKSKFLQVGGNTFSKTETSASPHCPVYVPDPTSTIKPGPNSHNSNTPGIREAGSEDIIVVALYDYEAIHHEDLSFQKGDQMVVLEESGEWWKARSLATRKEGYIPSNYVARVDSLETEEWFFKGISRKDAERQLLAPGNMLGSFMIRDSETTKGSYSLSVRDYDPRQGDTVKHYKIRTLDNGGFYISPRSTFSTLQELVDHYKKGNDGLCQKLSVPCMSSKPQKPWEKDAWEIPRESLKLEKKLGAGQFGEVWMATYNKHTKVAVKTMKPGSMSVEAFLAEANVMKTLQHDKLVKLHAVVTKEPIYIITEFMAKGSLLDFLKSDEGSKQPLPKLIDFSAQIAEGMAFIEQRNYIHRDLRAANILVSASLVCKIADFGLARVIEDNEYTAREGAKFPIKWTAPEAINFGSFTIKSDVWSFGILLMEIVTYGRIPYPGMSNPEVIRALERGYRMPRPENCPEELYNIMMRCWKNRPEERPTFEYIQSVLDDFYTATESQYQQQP
Runt-SMMHC FRET: Runt domain-CBFb-SMMHC interaction inhibition; AID 1434; 220,000 tested, 0.74% active; inhibition, % at 20 µM; Cerulean-Runt/Venus-CBFb-SMMHC FRET ratio 530/480, 1 h; Q01196+Q13951;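 active means mean inhibition across duplicate retests at 20 µM reaching about 50%, limit read from the data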;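 further: 0% = DMSO wells and 100% = wells with excess untagged CBFb-SMMHC; inhibitors lower the FRET ratio by blocking Runt binding to CBFb-SMMHC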
Runt-CBFb FRET: blocks binding of human RUNX1 Runt domain to CBFb. Q01196+Q13951. Cerulean-Runt/Venus-CBFb FRET ratio 530/480, 1 h. inhibition, % at 20 µM. 220,000 tested, 0.46% active. AID 1496;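 active means inhibition over about 50% at 20 µM in the single-dose screen, limit read from the data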;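 further: 0% = DMSO wells and 100% = excess unlabeled CBFb competitor control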
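Buffer or medium: Tris pH 7.5 buffer with BSA. Assay system: Cerulean-labeled Runt domain protein. Amount: each fluorescent fusion protein 100 nM. Read-out basis: loss of energy transfer signal. Incubation: 1 h compound exposure, room temperature. Probe or stimulus: Venus-CBFb binding partner, 100 nM. Detection: FRET, excitation 422 nm, emission at 530 and 480 nm.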
zVAD death inh: blocks zVAD induced death of L929 cells; L929 zVAD necroptosis rescue, ATP luminescence, 24 h; with zVAD 60 µM; viability rescue, % at 10 µM; 220,000 tested, 0.38% active; AID 1377;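 active means activation, scaled between plate controls, above about 75%, limit read from the data; inactive means activation under that limit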;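 further: 0% = zVAD with DMSO and 100% = DMSO alone without zVAD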
YIC FRET counter: counter-screen: alters YIC FRET probe signal | shares compounds with RanGTP-Impb inh | Purified YIC probe, intramolecular FRET ratio YFP/CFP | IC50, µM | 1,000 tested, 40% active;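 active means fitted half-maximal inhibitory concentration no more than tenfold above the top dose tested; inconclusive means flat fit with 30 to 70% activity, or poor fit; inactive means half-maximal concentration beyond tenfold above the top dose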
Active calls of the source: *; ? = inconclusive; / = no result given.

SMILES | TNF death inh | RanGTP-Impb inh | Hck-Nef inh | Runt-SMMHC FRET | Runt-CBFb FRET | zVAD death inh | YIC FRET counter
CCn1ccnc1CN(C)C(=O)C1CCC(=O)N(Cc2cccc(C(F)(F)F)c2)C1 (stereo unspecified) | / | 6 | / | / | / | / | /
COc1ccc2c(c1)cc(C(=O)N[C@@H](Cc1ccccc1)C(=O)O)n2C | / | 2 | / | / | / | / | /
Cc1ccc(N2C(=O)C3Sc4[nH]c(=O)sc4C(c4ccccc4)C3C2=O)cc1 (stereo unspecified) | -1 | / | 0 | 1 | 1 | 0 | /
COc1ccc(CCNc2nc3ccccc3n3nnnc23)cc1OC | -3 | 28* | 0 | 31 | 19 | 0 | 25*
COc1ccc(-c2cn3nc(SCC(=O)NCC4CCCO4)ccc3n2)cc1 (stereo unspecified) | / | 10 | / | / | / | / | /
CCN(CC)S(=O)(=O)c1ccc(N2CCN(C)CC2)c(NC(=O)c2cc(=O)c3ccccc3o2)c1 | / | 1 | / | / | / | / | /
N#C/C(=C\c1ccc(C(=O)O)cc1)c1ccccn1 | 0 | ? | 18 | 0 | 0 | 2 | /
Cc1cccn2c(=O)c3cc(C(=O)N4CCCc5ccccc54)n(C)c3nc12 | 0 | / | 13 | / | / | 0 | /
CC(CC(F)(F)F)N1CCC(n2nccc2NC(=O)CCOc2ccccc2)CC1 (stereo unspecified) | / | 27* | / | / | / | / | >50
Cc1nc2ccccc2n1CC(=O)N1CC(=O)Nc2ccccc21 | -2 | 18* | 1 | 0 | 3 | 0 | >50
CC/C(=N/N=C(\CC)c1ccccc1)c1ccccc1 | 1 | -2 | -4 | -43 | -3 | 0 | /
Cc1cccn2c(=O)c(/C=C(\C#N)S(=O)(=O)c3ccccc3)c(N3CCC(C(N)=O)CC3)nc12 | 1 | 10 | 0 | -14 | -7 | 0 | /
OCCNc1c2ccccc2nc2c(F)c(F)c(F)c(F)c12 | -15 | 20* | 0 | / | 47 | 67 | 6.5*
CC(C)SCC(=O)Nc1ncc2c(n1)-c1ccccc1CC2 | -1 | 18* | 31 | 18 | 7 | 4 | 3.5*
CCOC(=O)c1c(NC(=O)Nc2ccc(F)cc2)sc2c1CCN(C)C2 | 3 | 20* | 6 | 15 | 16 | 1 | >50
CCN(CC)C(=O)Oc1ccc2c(c1)O/C(=C\c1ccco1)C2=O | / | 18* | / | / | / | / | 8.2*
COc1ccc(-c2cc(=O)c3c(OC)c(OC)c(OC)c(OC)c3o2)cc1OC | -5 | 0 | -2 | -3 | -1 | 12 | /
O=C(O)c1ccccc1P(=O)(c1ccccc1)c1ccccc1 | -1 | 16* | 18 | -1 | 1 | 0 | >50
CC(=O)Nc1ccc(C(O)(C(F)(F)F)C(F)(F)F)cc1 | 0 | 5 | 23 | 3 | -1 | 6 | /
CCCCc1cc(=O)oc2cc(OCC(=O)N(CC)CC)c(Cl)cc12 | 0 | -2 | 3 | -7 | -7 | 1 | /
O=C(/C=C/c1ccncc1)c1ccc(NC(=O)c2ccccc2F)cc1 | -3 | / | 7 | 9 | 4 | 15 | /
O=c1[nH]c(-c2ccccc2)cnc1-c1ccccc1 | / | 0 | / | / | / | / | /
CCOC(=O)C1=C(N)OC2=C(C(=O)CCC2)C1c1sccc1C (stereo unspecified) | -1 | 23* | 2 | -3 | -2 | 0 | >50
N#Cc1c2ncn(CC(=O)c3ccc(Br)cc3)c(=O)c2c2n1CCC2 | 0 | 16* | 0 | -1 | -5 | 0 | >50
CN(Cc1cnc2nc(N)nc(N)c2n1)c1ccc(C(=O)N[C@@H](CCC(=O)O)C(=O)O)cc1 | / | 23* | / | / | / | / | >50
SMILES | TNF death inh | RanGTP-Impb inh | Hck-Nef inh | Runt-SMMHC FRET | Runt-CBFb FRET | zVAD death inh | YIC FRET counter
COc1cc(NS(=O)(=O)c2ccc(NC(=S)NC(=O)c3sc4cc(F)ccc4c3Cl)cc2)nc(OC)n1 | 0 | -2 | 7 | -8 | 5 | 2 | /
CCOC(=O)CSc1ncnc2c(C(=O)OCC)c3n(c12)CCC3 | 1 | 2 | 5 | 3 | -4 | 0 | /
CCCCNC(=O)c1cc2c(=O)n3cccc(C)c3nc2s1 | / | -2 | / | / | / | / | /
CCOC(=O)c1ccc(NC(=O)CSc2nc(C)nc3c2c(=O)n(C)c(=O)n3C)cc1 | -1 | 19* | 2 | 0 | -18 | -1 | >50
COc1cc2[nH]c(=O)n(CCC(=O)N3CCN(Cc4ccccc4)CC3)c(=O)c2cc1OC | 1 | 7 | 11 | -3 | 2 | 1 | /
CCN(CC)S(=O)(=O)c1cc(C)ccc1NC(=S)Nc1cccnc1 | -5 | -3 | 25 | 5 | 3 | 1 | /
CCN(CC)Cc1c(O)c(Cl)cc2c3c(c(=O)oc12)CCCC3 | -2 | 48* | 113* | 70 | 107* | 0 | 23*
COC(=O)C1=CN(c2ccc(OC)cc2)C=C(C(=O)OC)C1c1cccc(F)c1 | / | 17* | / | / | / | / | 7.5*
CC/C(=N\NC(=O)c1cc(C2CC2)[nH]n1)c1ccccc1 | / | 38* | / | / | / | / | >50
O=C(NCC1CCCN(C(=O)CN2CCCCC2)C1)c1ccccc1Cl (stereo unspecified) | 0 | -1 | 9 | 3 | 2 | 0 | /
CCOC(=O)c1ccc2[nH]cc(C(C)=O)c(=O)c2c1 | -3 | 21* | 1 | 3 | 3 | 0 | 14*
Cc1cc2oc3cc(NCCC4CCCN4C)ccc3c(=O)c2cc1C (stereo unspecified) | / | 31* | / | / | / | / | 8.9*
COC(=O)c1ccc(COc2ccccc2/C=C(\C#N)C(=O)Nc2ccc(C)cc2)cc1 | -1 | 0 | 10 | -15 | -6 | 3 | /
Cc1ccc(N(C(=O)c2csnn2)C(C(=O)NC2CCCCC2)c2ccccn2)cc1C (stereo unspecified) | / | 0 | / | / | / | / | /
Cn1c(C(=O)NCCCN2CCc3ccccc3C2)cc2c(=O)n(C)c3ccccc3c21 | 1 | ? | 1 | 3 | 2 | 19 | /
CCOc1ccc2nc(SCC(=O)NCc3ccc4c(c3)OCO4)[nH]c2c1 | -4 | 30* | 2 | 4 | 2 | 0 | >50
C/C(=C\C(=O)c1ccccc1)Nc1ccc2c(c1)OCO2 | 3 | 5 | 4 | 8 | 8 | 0 | /
CNc1nc(N)c(C(=O)C23CC4CC(CC(C4)C2)C3)s1 | 4 | 2 | 22 | -5 | 0 | 6 | /
O=C(NCc1ccccc1C(F)(F)F)C1CC(c2ccc(C(F)(F)F)cc2)=NO1 (stereo unspecified) | 3 | 17* | 26 | -4 | -1 | 1 | >50
O=C(Nc1cnc2ccccc2c1)c1cccc(-n2cnnn2)c1 | -2 | 19* | 0 | -9 | 2 | 0 | >50
CC(C)(C)c1cc(C(=O)C[n+]2ccc(C(=O)NCCCO)cc2)cc(C(C)(C)C)c1O | 1 | 0 | 12 | 1 | 1 | 1 | /
CCOc1ccc(N(C)C(=O)CCc2nnc3ccc(N4CCC5(CC4)OCCO5)nn23)cc1 | / | 4 | / | / | / | / | /
CC1CC1c1ccc(/C=C(\C#N)C(=O)Nc2ccc(Cl)cc2)o1 (stereo unspecified) | 2 | 16* | 2 | 2 | 0 | 4 | >50
Cc1c(C)c2cc(Cl)c(O)c(CN(C)C)c2oc1=O | -1 | 33* | 87* | 81* | 92* | 0 | 29*
